These results are taken from ChEMBL document CHEMBL4251662, “Alkyl indole-based cannabinoid type 2 receptor tools: Exploration of linker and fluorophore attachment” (Eur J Med Chem, 2018).

Data set [1] deals with HEK293. Nature of the data set: Effect on forskolin-stimulated cAMP level in HEK293 cells at 1 uM by BRET assay relative to control. The format is ADME, cell-based. The settings on record: human, hek293, 1 µM. The essentials: (§1)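 Wild-type HEK293 cells lacking transfected receptor, tested at 10 µM and 1 µM. Forskolin-stimulated cAMP measured by BRET as a check that responses are receptor-mediated.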

Data set [2] relates to HEK293. Nature of the data set: Effect on forskolin-stimulated cAMP level in HEK293 cells at 10 uM by BRET assay relative to control. The format is ADME, cell-based. The settings on record: human, hek293, 10 µM. The essentials:
as §1
On the technique in general: cAMP levels reflect the balance of adenylyl cyclase and phosphodiesterase activity.

In data set [3] the target is T1, Cannabinoid receptor 2 (Homo sapiens, UniProt P34972). Nature of the data set: Displacement of [3H]CP55,940 from N-terminal HA-tagged human CB2 receptor expressed in HEK293 cell membranes after 1 hr by microbeta scintillation counting method. In general terms: Loss of bound radioactivity is the signal in a displacement assay; it reports binding, not function.
T1 sequence (P34972 whole entry): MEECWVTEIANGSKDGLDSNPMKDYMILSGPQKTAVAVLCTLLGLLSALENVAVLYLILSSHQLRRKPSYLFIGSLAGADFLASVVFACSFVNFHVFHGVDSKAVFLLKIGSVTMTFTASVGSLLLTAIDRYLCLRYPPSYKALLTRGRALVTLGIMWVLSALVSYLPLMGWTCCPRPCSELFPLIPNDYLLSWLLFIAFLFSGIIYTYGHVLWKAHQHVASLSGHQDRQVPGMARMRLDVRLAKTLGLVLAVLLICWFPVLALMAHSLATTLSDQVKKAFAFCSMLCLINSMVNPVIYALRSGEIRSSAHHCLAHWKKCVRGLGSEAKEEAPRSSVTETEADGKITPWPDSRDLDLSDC
Data set [4] has as its target T2, Cannabinoid receptor 1 (Homo sapiens, UniProt P21554). In words: Displacement of [3H]CP55,940 from N-terminal HA-tagged human CB1 receptor expressed in HEK293 cell membranes at 10 uM after 1 hr by microbeta scintillation counting method relative to control. The essentials: (§2)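 Single-point competition screen against [3H]CP55,940 in HEK293 cells over-expressing 3HA-tagged hCB2 or hCB1. Compounds giving more than 50% displacement went on to full concentration-response curves.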

The target in data set [5] is T1, Cannabinoid receptor 2. Nature of the data set: Displacement of [3H]CP55,940 from N-terminal HA-tagged human CB2 receptor expressed in HEK293 cell membranes at 10 uM after 1 hr by microbeta scintillation counting method relative to control. A digest of the protocol:
as §2

The target of data set [6] is T2, Cannabinoid receptor 1. In words: Displacement of [3H]CP55,940 from N-terminal HA-tagged human CB1 receptor expressed in HEK293 cell membranes after 1 hr by microbeta scintillation counting method.
In data set [7] the target is T1, Cannabinoid receptor 2. Nature of the data set: Agonist activity at N-terminal HA-tagged human CB2 receptor expressed in HEK293 cells transfected with YFP-Epac-RLuc assessed as decrease in forskolin-stimulated cAMP level at 10 uM by BRET assay. The data set is classed as functional, cell-based. A digest of the protocol:
(§3)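 Single-concentration screen at 10 µM in CB receptor-expressing HEK293 cells, run with and without CP55,940 as reference agonist. Forskolin-stimulated cAMP read by BRET biosensor. A fall in cAMP is scored as agonism and a rise as inverse agonism.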

For data set [8], the target named is T2, Cannabinoid receptor 1. In words: Agonist activity at N-terminal HA-tagged human CB1 receptor expressed in HEK293 cells transfected with YFP-Epac-RLuc assessed as decrease in forskolin-stimulated cAMP level at 10 uM by BRET assay. The format is functional, cell-based. A digest of the protocol:
as §3

Data set [9] concerns the target T1, Cannabinoid receptor 2. Nature of the data set: Agonist activity at N-terminal HA-tagged human CB2 receptor expressed in HEK293 cells transfected with YFP-Epac-RLuc assessed as decrease in forskolin-stimulated cAMP level by BRET assay relative to control. The format is functional, cell-based. A digest of the protocol: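 BRET cAMP biosensor read-out in HEK293 cells expressing HA-tagged human CB1 or CB2, with forskolin stimulation (5 µM). Concentration-response curves; area-under-curve values normalised to forskolin alone = 100% and basal = 0%. EC50 taken for agonists and IC50 for inverse agonists. Mean of at least three independent experiments, each point in duplicate.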

The source made the active and inactive calls. No cut-off for these calls is given here.

T2 sequence (P21554 whole entry): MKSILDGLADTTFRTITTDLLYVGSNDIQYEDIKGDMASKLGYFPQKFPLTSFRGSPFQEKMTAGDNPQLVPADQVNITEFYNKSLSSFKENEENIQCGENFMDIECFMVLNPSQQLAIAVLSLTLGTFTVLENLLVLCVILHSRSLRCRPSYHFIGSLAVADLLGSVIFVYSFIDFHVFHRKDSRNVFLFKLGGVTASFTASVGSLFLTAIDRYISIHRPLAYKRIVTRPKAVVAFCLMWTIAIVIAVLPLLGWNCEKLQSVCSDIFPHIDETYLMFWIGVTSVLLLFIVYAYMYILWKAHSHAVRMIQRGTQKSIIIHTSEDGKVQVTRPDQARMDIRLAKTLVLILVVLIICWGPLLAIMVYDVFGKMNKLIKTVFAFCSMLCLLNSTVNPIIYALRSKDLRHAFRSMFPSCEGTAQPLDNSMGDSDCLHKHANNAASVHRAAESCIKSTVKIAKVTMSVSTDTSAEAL

Turning to `Cc1c(C(=O)c2cccc3ccccc23)c2cccc3c2n1[C@H](CN1CCOCC1)CO3` [WIN-552122], the Activity in data set [1] was determined as 96.1%; in data set [2], 102.6%.
As to `COc1ccc(C(=O)c2cn(CCN3CCOCC3)c3ccc(OCC(=O)NCCOCCOCCNC(=O)CCCCCNC(=O)COc4ccc(/C=C/C5=[N+]6C(=Cc7ccc(-c8cccs8)n7[B-]6(F)F)C=C5)cc4)cc23)cc1`, the Ki (usually the equilibrium dissociation constant of an inhibitor or competing ligand from its target) in data set [3] (read-out: Ki) is more than 10 µM.
Same read-out and setting: under `CC(C)(NC(=O)COc1ccc2c(c1)c(C(=O)c1cccc3ccccc13)cn2CCN1CCOCC1)C(=O)NC(C)(C)C(=O)NCCNC(=O)CCCCCNC(=O)COc1ccc(/C=C/C2=[N+]3C(=Cc4ccc(-c5cccs5)n4[B-]3(F)F)C=C2)cc1` stands more than 10 µM.
Consider `NCCCCCCCCNC(=O)COc1ccc2c(c1)c(C(=O)c1cccc3ccccc13)cn2CCN1CCOCC1`, for which the inhibition in data set [4] and in data set [5] was more than 50% throughout. In data set [3] (read-out: Ki), the Ki was more than 10 µM.
Consider `COc1ccc(C(=O)c2cn(CC3CCOCC3)c3ccc(OCC(=O)NC(C)(C)C(=O)NC(C)(C)C(=O)NCCNC(=O)CCCCCNC(=O)COc4ccc(/C=C/C5=[N+]6C(=Cc7ccc(-c8cccs8)n7[B-]6(F)F)C=C5)cc4)cc23)cc1`, for which the Ki in data set [3] (read-out: Ki) was more than 10 µM.
With `COc1ccc(C(=O)c2cn(CCN3CCOCC3)c3ccc(OCC(=O)NCCOCCOCCNC(C)=O)cc23)cc1`, the inhibition in [4] and in data set [5] was more than 50% throughout. Also, the Ki in data set [3] (read-out: Ki) was more than 10 µM.
`NCCOCCOCCNC(=O)COc1ccc2c(c1)c(C(=O)c1cccc3ccccc13)cn2CCN1CCOCC1`: the inhibition in data set [4] and in [5] was more than 50% throughout. Moreover, the Ki in [3] (read-out: Ki) is more than 10 µM.
For `COc1ccc(C(=O)c2cn(CCN3CCOCC3)c3ccc(OCC(=O)NCCCCCCCCNC(=O)CCCCCNC(=O)COc4ccc(/C=C/C5=[N+]6C(=Cc7ccc(-c8cccs8)n7[B-]6(F)F)C=C5)cc4)cc23)cc1`, the Ki result in [3] (hek293) is listed as “Not Active”.
On to `COc1ccc(C(=O)c2cn(CCN3CCOCC3)c3ccc(OCC(=O)NCCCCCCCCN)cc23)cc1`, for which the inhibition in [4] and in data set [5] was more than 50% each time. The Ki in data set [3] (read-out: Ki) was more than 10 µM.
Take `COc1ccc(C(=O)c2cn(CCN3CCOCC3)c3ccc(OCCCCC(=O)NCCOCCOCCNC(=O)CCCCCNC(=O)COc4ccc(/C=C/C5=[N+]6C(=Cc7ccc(-c8cccs8)n7[B-]6(F)F)C=C5)cc4)cc23)cc1`: the Ki in [3] (read-out: Ki) and in [6] (read-out: Ki) was more than 10 µM throughout.
As to `COc1ccc(C(=O)c2cn(CC3CCOCC3)c3ccc(OCC(=O)N[C@@H](C)C(=O)N[C@@H](C)C(=O)NCCN)cc23)cc1`, the inhibition (in general, the percentage by which the read-out fell short of the control) in [4] is more than 50%. The Ki result in data set [3] (hek293) is “Not Active”.
Consider `O=C(CCCCCNC(=O)COc1ccc(/C=C/C2=[N+]3C(=Cc4ccc(-c5cccs5)n4[B-]3(F)F)C=C2)cc1)NCCOCCOCCNC(=O)COc1ccc2c(c1)c(C(=O)c1cccc3ccccc13)cn2CCN1CCOCC1`, for which the Ki in data set [3] (read-out: Ki) was more than 10 µM.
Consider `COc1ccc(C(=O)c2cn(CC3CCOCC3)c3c(OCCCCC(=O)NCCOCCOCCNC(C)=O)cccc23)cc1`, for which the inhibition in [4] and in data set [5] was more than 50% each time. The Ki in data set [3] (read-out: Ki) and in data set [6] (read-out: Ki) was more than 10 µM throughout.
As to `C[C@H](NC(=O)COc1ccc2c(c1)c(C(=O)c1cccc3ccccc13)cn2CCN1CCOCC1)C(=O)N[C@@H](C)C(=O)NCCN`, the inhibition in data set [4] is more than 50%. Also, in data set [3] (hek293), the Ki result is “Not Active”.
In the case of `O=C(CCCCCNC(=O)COc1ccc(/C=C/C2=[N+]3C(=Cc4ccc(-c5cccs5)n4[B-]3(F)F)C=C2)cc1)NCCCCCCCCNC(=O)COc1ccc2c(c1)c(C(=O)c1cccc3ccccc13)cn2CCN1CCOCC1`, in [3] (hek293), the Ki entry is reported as “Not Active”.
`COc1ccc(C(=O)c2cn(CCN3CCOCC3)c3ccc(OCC(=O)N[C@@H](C)C(=O)N[C@@H](C)C(=O)NCCN)cc23)cc1` had an inhibition in data set [4] of more than 50%. Further, in [3] (hek293), the Ki result is reported as “Not Active”.
Take `COc1ccc(C(=O)c2cn(CC3CCOCC3)c3ccc(OCCOCCOCCOCCNC(C)=O)cc23)cc1`: the Ki in data set [3] (read-out: Ki) was more than 10 µM; in [6] (hek293), “Not Active”. Moreover, the inhibition in data set [5] was more than 50%.
As to `COc1ccc(C(=O)c2cn(CCN3CCOCC3)c3ccc(OCC(=O)O)cc23)cc1`, the inhibition in [4] and in data set [5] was more than 50% in each case. In addition, the Ki in [3] (read-out: Ki) and in data set [6] (read-out: Ki) was more than 10 µM each time.
For the compound `COc1ccc(C(=O)c2cn(CCN3CCOCC3)c3ccc(OCCCCCCC(=O)NCCOCCOCCNC(=O)CCCCCNC(=O)COc4ccc(/C=C/C5=[N+]6C(=Cc7ccc(-c8cccs8)n7[B-]6(F)F)C=C5)cc4)cc23)cc1`, the Ki in [3] (read-out: Ki) and in data set [6] (read-out: Ki) was more than 10 µM throughout.
Take `COc1ccc(C(=O)c2cn(CCN3CCOCC3)c3ccc(OCC(=O)NC(C)(C)C(=O)NC(C)(C)C(=O)NCCNC(=O)CCCCCNC(=O)COc4ccc(/C=C/C5=[N+]6C(=Cc7ccc(-c8cccs8)n7[B-]6(F)F)C=C5)cc4)cc23)cc1`: in [3] (read-out: Ki), the Ki was more than 10 µM.
Take `CCCCCCC(C)(C)c1ccc([C@@H]2C[C@H](O)CC[C@H]2CCCO)c(O)c1` [CP-55940]: the Activity in data set [1] was determined as 99.2%; in data set [2], 98%. Also, the outcome in data set [7] and in data set [8] was Active. In addition, the Emax (as a rule, the greatest response seen or fitted, relative to the assay's reference) in data set [9] is 41%.
With `O=C(O)COc1ccc2c(c1)c(C(=O)c1cccc3ccccc13)cn2CCN1CCOCC1`, the inhibition in data set [4] and in data set [5] was more than 50% throughout. Further, the Ki in [3] (read-out: Ki) and in data set [6] (read-out: Ki) was more than 10 µM each time.
Regarding `COc1ccc(C(=O)c2cn(CCN3CCOCC3)c3cc(O)ccc23)cc1`, the Ki in [3] (read-out: Ki) was more than 10 µM; in data set [6] (hek293) it was “Not Active”. This compound returned an inhibition in data set [5] of more than 50%.
With `COc1ccc(C(=O)c2cn(CC3CCOC3)c3ccc(O)cc23)cc1` (stereo not given), the Ki in data set [3] (read-out: Ki) was more than 10 µM; in data set [6] (hek293), “Not Active”. The compound further had an inhibition in data set [5] of more than 50%.
Regarding `COc1ccc(C(=O)c2cn(CCN3CCOCC3)c3ccc(OCC(=O)NCCOCCOCCN)cc23)cc1`, the inhibition in [4] and in data set [5] was more than 50% throughout. For the same compound, the Ki in data set [3] (read-out: Ki) is more than 10 µM.
